From PubChem
An excerpt weighted towards active compounds, which were near 3.7% of everything screened.
KCNQ1 pot: potentiators or activators of human KCNQ1 potassium channel. CHO-K1 KCNQ1, thallium flux FluxOR fluorescence; active compounds read high. B-score at 10 µM. actives 0.35% (n = 310,000). P51787;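 active = fluorescence ratio B-score, a plate-corrected score, at least three library SD, with initial intensity B-score within 5 SD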
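System: Stable KCNQ1 CHO-K1 line | Incubation: 90 min dye loading and 20 min compound exposure, both at room temperature | Measure: Ratio B score | Medium: Assay buffer for compound exposure, DMSO matched across wells | Compound dosing: Single-concentration screen | Probe or stimulus: K+/Tl+ depolarizing stimulus | Measured by: Kinetic FluxOR fluorescence, 10 s baseline plus 110 s post-stimulus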
KCNQ1 inh: human KCNQ1 channel inhibition; P51787; B-score at 10 µM; CHO-K1 KCNQ1, FluxOR thallium flux fluorescence; active compounds read high; AID 2642; actives 1.3% (n = 310,000);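 active = compounds whose thallium flux B-score, printed positive for inhibition, exceeds three library SD while starting fluorescence stays within three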;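 note: channel opened by potassium depolarization with thallium stimulus after 20 min compound exposure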
KCNK3 block: human KCNK3 channel inhibition, primary screen; actives 0.84% (n = 340,000); CHO-KCNK3 thallium flux, FluxOR fluorescence; active compounds read low; AID 602410; B-score at 10 µM; O14649;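 active = B-score under library mean minus 4 SD, starting fluorescence ratio at most library mean plus 5 SD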;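 note: more negative B-score means stronger inhibition of thallium flux through KCNK3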
hERG rescue: hERG (human) protection from proarrhythmic block; CHO-hERG, FluxOR thallium flux, dofetilide IC70 present; actives 0.51% (n = 310,000); activation (rescue from dofetilide block), less the hit threshold, % at 10 µM; Q12809;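 active = activation above the mean of controls blocked by dofetilide plus 5 SD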;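 note: thallium influx through hERG after potassium depolarization seen as dye fluorescence rise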
Kir21 block: Kir2.1 (mouse) channel inhibition; HEK293-Kir2.1, FluxOR thallium flux fluorescence; active compounds read low; B-score at 10 µM; actives 0.85% (n = 310,000); P35561;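 active = fluorescence ratio B-score at or below minus 3 SD of library scores, with starting-brightness B-score within 2 SD, cut at about -4.2 in these data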;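 note: channel flux triggered by added potassium and thallium sulfate stimulus; B-score of peak minus minimum fluorescence over baseline after thallium stimulus; more negative B-score means stronger Kir2.1 block with less thallium influx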
KCNK9 block: blocks the human KCNK9 two-pore domain potassium channel. Q9NPC2. actives 1.2% (n = 310,000). B-score at 10 µM. HEK293 KCNK9, FluxOR thallium flux fluorescence; active compounds read low;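 active = ratio B-score over 3 SD below the library mean, with starting fluorescence within 5 SD of its mean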;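 note: negative B-score means less thallium flux so channel inhibition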
KCNQ1 inh valid: confirmation of human KCNQ1 potassium channel inhibitors | inhibition, % at 10 µM | shares compounds with KCNQ1 inh | KCNQ1 cell line, FluxOR thallium flux fluorescence | actives 93% (n = 1,600);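 active = primary screen active, with duplicate mean exceeding buffer control mean plus 3 SD of buffer wells, cut at about 28% in these data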;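 note: 0% = buffer control ratio and 100% = XE991 inhibitor control ratio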
CHO KCNQ1 ctr: activity in parental CHO cells lacking KCNQ1. fluorescence ratio (Tl flux) at 10 µM. parental CHO-K1, FluxOR thallium flux fluorescence ratio; active compounds read low; zero means no signal rise above baseline. shares compounds with KCNQ1 inh. actives 21% (n = 1,600);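 active = mean of duplicate thallium-flux fluorescence ratios in parental host cells more than 5 SD below the buffer control mean, cut at about 0.38 in these data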;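 note: ratio is peak minus minimum fluorescence divided by baseline fluorescence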
KCNQ1 APC inh: human KCNQ1 inhibition validated by electrophysiology | calls only at 10 µM | actives 20% (n = 490) | KCNQ1-CHO cells, automated patch clamp current | shares compounds with KCNQ1 inh;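 active = KCNQ1 current drop exceeding 3 SD of negative control wells, seen in both duplicate runs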;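 note: steady state current during a 2 s step from -80 to +40 mV; negative values mean current inhibition and positive values mean potentiation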
KCNQ2 inh: selectivity of KCNQ1 inhibitors: inhibition of rat KCNQ2 channel; shares compounds with KCNQ1 inh; KCNQ2 cells, FluxOR thallium flux fluorescence; inhibition, % at 10 µM; actives 71% (n = 1,600); AID 651746;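 active = mean percent inhibition of the KCNQ2 thallium signal more than 5 SD above the buffer-only control wells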;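 note: KCNQ2 expressed in CHO cells; 0% = buffer control wells and 100% = XE-991 inhibitor control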
KCNQ1 KCNE1 spec: human KCNQ1/KCNE1 inhibition in KCNQ1 specificity screen; shares compounds with KCNQ1 inh; KCNQ1/KCNE1 cells, FluxOR thallium flux fluorescence; inhibition, % at 10 µM; actives 77% (n = 1,600); AID 652147;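 active = mean percent inhibition of duplicate wells above the buffer-only control mean plus 3 SD of those controls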;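 note: 0% = buffer only wells and 100% = XE-991 inhibitor control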
Target sequence (P51787 whole entry, looked up): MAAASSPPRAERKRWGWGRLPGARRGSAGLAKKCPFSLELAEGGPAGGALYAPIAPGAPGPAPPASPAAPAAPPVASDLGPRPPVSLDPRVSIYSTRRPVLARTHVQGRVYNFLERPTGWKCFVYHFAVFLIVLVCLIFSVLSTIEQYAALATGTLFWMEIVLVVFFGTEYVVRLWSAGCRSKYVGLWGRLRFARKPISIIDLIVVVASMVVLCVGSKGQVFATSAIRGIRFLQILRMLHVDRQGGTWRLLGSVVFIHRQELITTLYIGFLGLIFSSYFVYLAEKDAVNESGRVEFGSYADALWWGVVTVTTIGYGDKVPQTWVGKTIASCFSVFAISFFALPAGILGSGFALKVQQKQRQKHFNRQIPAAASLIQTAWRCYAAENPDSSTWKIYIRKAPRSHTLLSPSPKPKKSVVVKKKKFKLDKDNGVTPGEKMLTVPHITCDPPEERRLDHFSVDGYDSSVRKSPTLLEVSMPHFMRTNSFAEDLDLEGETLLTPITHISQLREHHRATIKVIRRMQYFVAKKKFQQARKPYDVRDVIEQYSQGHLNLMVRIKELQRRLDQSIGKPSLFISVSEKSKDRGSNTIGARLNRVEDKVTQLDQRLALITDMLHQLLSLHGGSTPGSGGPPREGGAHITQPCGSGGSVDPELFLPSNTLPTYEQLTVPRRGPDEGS
Starred values were filed as active, the others as inactive.

Results for Cn1c2c(c(=O)n(C)c1=O)C(C(F)(F)F)(C(F)(F)F)N=C(c1ccccc1Cl)N2 ?
KCNQ1 pot: inactive; KCNQ1 inh: inactive; KCNK3 block: inactive; hERG rescue: -7.9; Kir21 block: -0.12; KCNK9 block: inactive

How did O=C(Cc1ccccc1Cl)c1ccccc1 do in these assays?
KCNK3 block: inactive

How did COc1ccccc1NC(=O)C(C)OC(=O)C1CCC(C(C)(C)C)CC1 (stereo unspecified) do in these assays?
KCNQ1 pot: inactive; KCNQ1 inh: 7*; KCNK3 block: inactive; hERG rescue: -5.3; Kir21 block: -2.63; KCNK9 block: -7.1*; KCNQ1 inh valid: 121.5*; CHO KCNQ1 ctr: 0.493; KCNQ1 APC inh: inactive; KCNQ2 inh: 82.7%*; KCNQ1 KCNE1 spec: 156.0%*

Results for O=C(CCNC(=O)c1ccc(Br)cc1)NCc1ccncc1 ?
KCNQ1 pot: inactive; KCNQ1 inh: inactive; KCNK3 block: inactive; hERG rescue: -11.4; Kir21 block: -0.19; KCNK9 block: inactive

How did CCOC(=O)C1CCN(C2=C(NS(=O)(=O)c3ccc(Cl)cc3)C(=O)c3ccccc3C2=O)CC1 do in these assays?
KCNQ1 pot: inactive; KCNQ1 inh: 6*; KCNK3 block: inactive; hERG rescue: -16.0; Kir21 block: -0.25; KCNK9 block: inactive; KCNQ1 inh valid: 124.0*; CHO KCNQ1 ctr: 0.322*; KCNQ2 inh: 135.3%*; KCNQ1 KCNE1 spec: 182.5%*

What do the screens show for `C=CCNC(=O)/C(=C/c1cccc([N+](=O)[O-])c1)NC(=O)c1ccco1`?
KCNQ1 pot: inactive; KCNQ1 inh: inactive; KCNK3 block: inactive; hERG rescue: -10.5; Kir21 block: -0.01; KCNK9 block: inactive

How did Cc1ccc2c(c1)N(C(=O)CCC(=O)O)CCO2 do in these assays?
KCNQ1 pot: inactive; KCNQ1 inh: inactive; KCNK3 block: inactive; hERG rescue: -10.3; Kir21 block: 1.84; KCNK9 block: inactive

How did O=C(CNC(=O)c1ccco1)NCc1ccc2c(c1)OCO2 do in these assays?
KCNK3 block: inactive

Results for Cc1ccccc1NC(=O)CN1C(=O)c2ccccc2C1=O ?
KCNQ1 pot: inactive; KCNQ1 inh: inactive; KCNK3 block: inactive; hERG rescue: -5.9; Kir21 block: -1.08; KCNK9 block: inactive

What do the screens show for `CCOC(=O)C1=C(C)NC(C)=C(C(=O)OCC)C1/C=C/c1ccccc1`?
KCNQ1 pot: inactive; KCNQ1 inh: inactive; KCNK3 block: inactive; hERG rescue: -16.0; Kir21 block: -0.53; KCNK9 block: inactive

What do the screens show for `CC(NC(=O)Nc1ccc(Cl)c(Cl)c1)C(c1ccccc1)N1CCOCC1` (stereo unspecified)?
KCNQ1 pot: inactive; KCNQ1 inh: 9*; KCNK3 block: inactive; hERG rescue: -13.4; Kir21 block: 0.55; KCNK9 block: inactive; KCNQ1 inh valid: 105.0*; CHO KCNQ1 ctr: 0.406; KCNQ1 APC inh: active; KCNQ2 inh: 81.3%*; KCNQ1 KCNE1 spec: 79.0%*

Results for S=C(NCCSCc1ccc(Cl)cc1Cl)Nc1ccccc1 ?
KCNQ1 pot: inactive; KCNQ1 inh: 6*; KCNK3 block: inactive; hERG rescue: -10.4; Kir21 block: 0.09; KCNK9 block: inactive; KCNQ1 inh valid: 47.5*; CHO KCNQ1 ctr: 0.41; KCNQ2 inh: 111.3%*; KCNQ1 KCNE1 spec: 35.5%*

How did COc1ccc(-c2csc3nc(C)nc(N4CCCCC4)c23)cc1OC do in these assays?
KCNQ1 pot: inactive; KCNQ1 inh: 6*; KCNK3 block: inactive; hERG rescue: -10.5; Kir21 block: -0.02; KCNK9 block: inactive; KCNQ1 inh valid: 54.5*; CHO KCNQ1 ctr: 0.417; KCNQ2 inh: 100.3%*; KCNQ1 KCNE1 spec: 87.0%*

How did Cc1cccc(CSCCNC(=S)Nc2ccccc2)c1 do in these assays?
KCNQ1 pot: inactive; KCNQ1 inh: 7*; KCNK3 block: inactive; hERG rescue: -14.4; Kir21 block: -1.49; KCNK9 block: inactive; KCNQ1 inh valid: 55.5*; CHO KCNQ1 ctr: 0.53; KCNQ2 inh: 65.0%*; KCNQ1 KCNE1 spec: 98.5%*

What do the screens show for `O=C(Nc1ccccc1C(=O)Nc1nnc(C(F)(F)F)s1)c1ccccc1Cl`?
KCNQ1 pot: inactive; KCNQ1 inh: 6*; KCNK3 block: inactive; hERG rescue: -12.9; Kir21 block: -1.34; KCNK9 block: inactive; KCNQ1 inh valid: 66.5*; CHO KCNQ1 ctr: 0.449; KCNQ2 inh: 65.3%*; KCNQ1 KCNE1 spec: inactive

How did Nc1ccccc1SSc1ccccc1N do in these assays?
KCNQ1 pot: inactive; KCNQ1 inh: inactive; KCNK3 block: inactive; hERG rescue: -7.5; Kir21 block: 0.16; KCNK9 block: inactive

How did O=[N+]([O-])c1ccc2nc(SCc3ccccc3Cl)sc2c1 do in these assays?
KCNQ1 pot: inactive; KCNQ1 inh: 15*; KCNK3 block: inactive; hERG rescue: -19.9; Kir21 block: 0.07; KCNK9 block: inactive; KCNQ1 inh valid: 106.5*; CHO KCNQ1 ctr: 0.423; KCNQ1 APC inh: inactive; KCNQ2 inh: 117.3%*; KCNQ1 KCNE1 spec: 115.5%*

Results for CC(NS(=O)(=O)c1ccc(Cl)c(Cl)c1)C(=O)OCC(=O)Nc1ccc2c(c1)OCO2 (stereo unspecified) ?
KCNQ1 pot: inactive; KCNQ1 inh: 6*; KCNK3 block: inactive; hERG rescue: -8.9; Kir21 block: 0.32; KCNK9 block: inactive; KCNQ1 inh valid: 0.0; CHO KCNQ1 ctr: 0.465; KCNQ2 inh: 62.3%*; KCNQ1 KCNE1 spec: inactive
